Assay results reported in ChEMBL document CHEMBL1127602, “Synthesis and tissue biodistribution of [omega-11C]palmitic acid. A novel PET imaging agent for cardiac fatty acid metabolism” (J Med Chem, 1994).
Several values for one entry are separate records, joined by “and”; a condition that tells them apart may be missing. Equal values may be shown once.

What was measured:
[1] = system: Rattus norvegicus; assay: Biodistribution in rat blood after 1 hr of intravenous injection at a dose of […]; type: ADME, organism-based; settings: in vivo
Summary of the method: (§1)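 Female Sprague–Dawley rats (140–160 g, four per time point), fed ad lib, ether-anesthetized just before injection. Radiotracer bound to human serum albumin in ethanol–saline, given by femoral vein (≈50 μCi/rat). Rats sacrificed at 5, 10, 15, 30 or 60 min. Tissues excised and weighed, activity measured by γ-counting, expressed as %ID/g.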

[2] = system: Rattus norvegicus; assay: Biodistribution in rat lung after 30 min of intravenous injection at a dose of […]; type: ADME, organism-based; settings: in vivo, 0.5 h; summary of the method: as §1
[3] = system: Rattus norvegicus; assay: Biodistribution in rat liver after 10 min of intravenous injection at a dose of […]; type: ADME, organism-based; settings: in vivo; summary of the method: as §1
[4] = system: Rattus norvegicus; assay: Biodistribution in rat heart after 5 min of intravenous injection at a dose of […]; type: ADME, organism-based; settings: in vivo; summary of the method: as §1
[5] = system: Rattus norvegicus; assay: Biodistribution in rat kidney after 15 min of intravenous injection at a dose of […]; type: ADME, organism-based; settings: in vivo, 0.25 h; summary of the method: as §1
[6] = system: Rattus norvegicus; assay: Biodistribution in rat liver after 1 hr of intravenous injection at a dose of […]; type: ADME, organism-based; settings: in vivo; summary of the method: as §1
[7] = system: Rattus norvegicus; assay: Biodistribution in rat heart after 10 min of intravenous injection at a dose of […]; type: ADME, organism-based; settings: in vivo; summary of the method: as §1
[8] = system: Rattus norvegicus; assay: Biodistribution in rat kidney after 1 h of intravenous injection at a dose of […]; type: ADME, organism-based; settings: in vivo; summary of the method: as §1
[9] = system: Rattus norvegicus; assay: Biodistribution in rat kidney after 10 min of intravenous injection at a dose of […]; type: ADME, organism-based; settings: in vivo; summary of the method: as §1
[10] = system: Rattus norvegicus; assay: Biodistribution in rat blood after 5 min of intravenous injection at a dose of […]; type: ADME, organism-based; settings: in vivo; summary of the method: as §1
[11] = system: Rattus norvegicus; assay: Biodistribution in rat liver after 30 min of intravenous injection at a dose of […]; type: ADME, organism-based; settings: in vivo, 0.5 h; summary of the method: as §1
[12] = system: Rattus norvegicus; assay: Biodistribution in rat muscle after 10 min of intravenous injection at a dose of […]; type: ADME, organism-based, Muscle tissue; settings: in vivo; summary of the method: as §1
[13] = system: Rattus norvegicus; assay: Biodistribution in rat muscle after 5 min of intravenous injection at a dose of […]; type: ADME, organism-based, Muscle tissue; settings: in vivo; summary of the method: as §1
[14] = system: Rattus norvegicus; assay: Biodistribution in rat blood after 10 min of intravenous injection at a dose of […]; type: ADME, organism-based; settings: in vivo; summary of the method: as §1
[15] = system: Rattus norvegicus; assay: Biodistribution in rat muscle after 30 min of intravenous injection at a dose of […]; type: ADME, organism-based, Muscle tissue; settings: in vivo, 0.5 h; summary of the method: as §1
[16] = system: Rattus norvegicus; assay: Biodistribution in rat blood after 30 min of intravenous injection at a dose of […]; type: ADME, organism-based; settings: in vivo, 0.5 h; summary of the method: as §1
[17] = system: Rattus norvegicus; assay: Biodistribution in rat heart after 30 min of intravenous injection at a dose of […]; type: ADME, organism-based; settings: in vivo, 0.5 h; summary of the method: as §1
[18] = system: Rattus norvegicus; assay: Biodistribution in rat lung after 1 hr of intravenous injection at a dose of […]; type: ADME, organism-based; settings: in vivo; summary of the method: as §1
[19] = system: Rattus norvegicus; assay: Biodistribution in rat liver after 15 min of intravenous injection at a dose of […]; type: ADME, organism-based; settings: in vivo, 0.25 h; summary of the method: as §1
[20] = system: Rattus norvegicus; assay: Biodistribution in rat heart after 15 min of intravenous injection at a dose of […]; type: ADME, organism-based; settings: in vivo, 0.25 h; summary of the method: as §1
[21] = system: Rattus norvegicus; assay: Biodistribution in rat blood after 15 min of intravenous injection at a dose of […]; type: ADME, organism-based; settings: in vivo, 0.25 h; summary of the method: as §1
[22] = system: Rattus norvegicus; assay: Biodistribution in rat muscle after 15 min of intravenous injection at a dose of […]; type: ADME, organism-based, Muscle tissue; settings: in vivo, 0.25 h; summary of the method: as §1
[23] = system: Rattus norvegicus; assay: Biodistribution in rat muscle after 1 hr of intravenous injection at a dose of […]; type: ADME, organism-based, Muscle tissue; settings: in vivo; summary of the method: as §1
[24] = system: Rattus norvegicus; assay: Biodistribution in rat kidney after 5 min of intravenous injection at a dose of […]; type: ADME, organism-based; settings: in vivo; summary of the method: as §1
[25] = system: Rattus norvegicus; assay: Biodistribution in rat lung after 15 min of intravenous injection at a dose of […]; type: ADME, organism-based; settings: in vivo, 0.25 h; summary of the method: as §1
[26] = system: Rattus norvegicus; assay: Biodistribution in rat lung after 5 min of intravenous injection at a dose of […]; type: ADME, organism-based; settings: in vivo; summary of the method: as §1
[27] = system: Rattus norvegicus; assay: Biodistribution in rat liver after 5 min of intravenous injection at a dose of […]; type: ADME, organism-based; settings: in vivo; summary of the method: as §1
[28] = system: Rattus norvegicus; assay: Biodistribution in rat lung after 10 min of intravenous injection at a dose of […]; type: ADME, organism-based; settings: in vivo; summary of the method: as §1
[29] = system: Rattus norvegicus; assay: Biodistribution in rat heart after 1 hr of intravenous injection at a dose of […]; type: ADME, organism-based; settings: in vivo; summary of the method: as §1
[30] = system: Rattus norvegicus; assay: Biodistribution in rat kidney after 30 min of intravenous injection at a dose of […]; type: ADME, organism-based; settings: in vivo, 0.5 h; summary of the method: as §1

CCCCCCCCCCCCCCCC(=O)O [PALMITIC ACID]
ID/g [1]: 0.237% and 0.157% | ID/g [2]: 1.423% and 1.173% | ID/g [3]: 8.38% and 8.36% | ID/g [4]: 1.675% and 0.996% | ID/g [5]: 1.105% and 1.184% | ID/g [6]: 6.944% and 4.853% | ID/g [7]: 1.372% and 1.08% | ID/g [8]: 1.166% and 1.238% | ID/g [9]: 1.184% and 1.343% | ID/g [10]: 0.25% and 0.116% | ID/g [11]: 8.25% and 5.62% | ID/g [12]: 0.198% and 0.179% | ID/g [13]: 0.197% and 0.183% | ID/g [14]: 0.171% and 0.13% | ID/g [15]: 0.222% and 0.198% | ID/g [16]: 0.43% and 0.329% | ID/g [17]: 1.813% and 0.941% | ID/g [18]: 1.154% and 1.08% | ID/g [19]: 8.195% and 6.252% | ID/g [20]: 0.981% and 1.011% | ID/g [21]: 0.31% and 0.373% | ID/g [22]: 0.221% and 0.166% | ID/g [23]: 0.237% and 0.194% | ID/g [24]: 1.154% and 0.994% | ID/g [25]: 1.165% and 1.246% | ID/g [26]: 1.353% and 0.945% | ID/g [27]: 8.189% and 5.94% | ID/g [28]: 1.427% and 1.272% | ID/g [29]: 1.159% and 0.792% | ID/g [30]: 1.28% and 1.301%
